Test results as given in ChEMBL document CHEMBL3400072, “Synthesis, biological evaluation and docking analysis of a new series of methylsulfonyl and sulfamoyl acetamides and ethyl acetates as potent COX-2 inhibitors” (Bioorg Med Chem, 2015).
The source made the active and inactive calls. No cut-off for these calls is given here.

Experiments:
Mus musculus [1] = assay: Analgesic activity in Swiss albino mouse model assessed as reduction of acetic acid-induced writhes at 10 mg/kg, po administered 30 mins prior to acetic acid challenge measured after 5 mins for 10 mins relative to vehicle-treated control; format: functional; design: scale not given: the % may be the effect or the level left
Outline: (§1)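 Male Swiss albino mice (23–25 g), standard diet and water ad libitum, 23 °C, 12 h light/dark cycle. Oral dosing (1–40 mg/kg range), with carboxymethylcellulose (CMC) as vehicle, 30 min before ip injection of 0.6% acetic acid (10 mL/kg). Stretching movements counted for 10 min, beginning 5 min after acetic acid. Results given as writhe count and % reduction versus vehicle-treated mice.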

Mus musculus [2] = assay: Analgesic activity in Swiss albino mouse model assessed as reduction of acetic acid-induced writhes at 30 mg/kg, po administered 30 mins prior to acetic acid challenge measured after 5 mins for 10 mins relative to vehicle-treated control; format: functional; design: scale not given: the % may be the effect or the level left; outline: as §1
Mus musculus [3] = assay: Analgesic activity in Swiss albino mouse model assessed as reduction of acetic acid-induced writhes at 3 mg/kg, po administered 30 mins prior to acetic acid challenge measured after 5 mins for 10 mins relative to vehicle-treated control; format: functional; design: scale not given: the % may be the effect or the level left; outline: as §1
[4] = target: T1, Prostaglandin G/H synthase 2 (Homo sapiens) (UniProt P35354); settings: at 10 µM
T1 sequence (whole entry): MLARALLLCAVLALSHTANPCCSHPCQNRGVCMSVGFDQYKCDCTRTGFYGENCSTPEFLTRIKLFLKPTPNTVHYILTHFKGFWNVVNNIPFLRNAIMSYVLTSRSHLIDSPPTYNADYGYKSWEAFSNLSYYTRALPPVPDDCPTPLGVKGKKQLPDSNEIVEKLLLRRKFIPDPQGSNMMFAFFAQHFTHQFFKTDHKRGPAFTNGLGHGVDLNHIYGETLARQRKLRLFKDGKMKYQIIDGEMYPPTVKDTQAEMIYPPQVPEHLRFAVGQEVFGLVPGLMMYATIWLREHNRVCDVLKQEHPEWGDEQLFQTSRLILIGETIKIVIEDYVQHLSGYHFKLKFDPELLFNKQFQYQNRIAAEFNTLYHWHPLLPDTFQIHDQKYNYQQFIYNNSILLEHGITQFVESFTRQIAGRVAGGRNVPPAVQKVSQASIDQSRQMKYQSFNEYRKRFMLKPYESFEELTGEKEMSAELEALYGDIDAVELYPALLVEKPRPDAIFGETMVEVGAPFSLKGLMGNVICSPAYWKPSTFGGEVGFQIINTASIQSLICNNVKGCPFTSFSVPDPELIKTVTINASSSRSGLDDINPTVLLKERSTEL

[5] = target: T2, Prostaglandin G/H synthase 2 (Homo sapiens, UniProt P35354); assay: Inhibition of human recombinant COX2 using […] as substrate after 10 mins by EIA
T2 sequence (P35354 whole entry): T1 sequence (whole entry)

[6] = target: T3, Prostaglandin G/H synthase 1 (Ovis aries) (UniProt P05979); settings: at 10 µM
T3 sequence (whole entry): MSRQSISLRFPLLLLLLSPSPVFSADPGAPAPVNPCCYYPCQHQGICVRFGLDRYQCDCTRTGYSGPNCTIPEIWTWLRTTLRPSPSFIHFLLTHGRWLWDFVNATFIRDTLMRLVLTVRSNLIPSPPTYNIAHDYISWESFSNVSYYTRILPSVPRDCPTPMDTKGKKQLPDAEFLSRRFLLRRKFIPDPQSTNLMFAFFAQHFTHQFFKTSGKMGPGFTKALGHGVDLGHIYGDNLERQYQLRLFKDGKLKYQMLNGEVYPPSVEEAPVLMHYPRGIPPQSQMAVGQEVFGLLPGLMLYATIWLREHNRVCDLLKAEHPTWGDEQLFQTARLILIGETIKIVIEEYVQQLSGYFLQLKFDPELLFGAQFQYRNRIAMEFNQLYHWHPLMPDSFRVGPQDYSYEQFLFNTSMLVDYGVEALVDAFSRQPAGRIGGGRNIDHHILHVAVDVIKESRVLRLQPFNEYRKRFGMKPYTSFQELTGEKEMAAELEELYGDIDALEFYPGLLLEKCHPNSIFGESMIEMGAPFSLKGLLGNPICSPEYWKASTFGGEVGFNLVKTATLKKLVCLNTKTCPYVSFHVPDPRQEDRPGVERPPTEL

Mus musculus [7] = assay: Analgesic activity in Swiss albino mouse model assessed as reduction of acetic acid-induced writhes at 20 mg/kg, po administered 30 mins prior to acetic acid challenge measured after 5 mins for 10 mins relative to vehicle-treated control; format: functional; design: scale not given: the % may be the effect or the level left; outline: as §1
Mus musculus [8] = assay: Analgesic activity in Swiss albino mouse model assessed as reduction of acetic acid-induced writhes at 40 mg/kg, po administered 30 mins prior to acetic acid challenge measured after 5 mins for 10 mins relative to vehicle-treated control; format: functional; design: scale not given: the % may be the effect or the level left; outline: as §1
Mus musculus [9] = assay: Analgesic activity in po dosed Swiss albino mouse model assessed as reduction of acetic acid-induced writhes administered 30 mins prior to acetic acid challenge measured after 5 mins for 10 mins relative to vehicle-treated control; format: functional, organism-based; outline: as §1

inhibition [4] [%]	IC50 [5] [µM]	inhibition [6]	SMILES	Activity (Mus musculus [1]) [%]	Activity (Mus musculus [2]) [%]	Activity (Mus musculus [3]) [%]	Activity (Mus musculus [7]) [%]	Activity (Mus musculus [8]) [%]	Activity (Mus musculus [9])
62	–	–	CCCNC(=O)Cc1cc(-c2ccc(S(N)(=O)=O)cc2)n(-c2ccc(F)cc2)c1C	8.3	39.1	3.9	–	–	–
95	4.91	36%	Cc1c(CC(=O)NC(C)C)cc(-c2ccc(S(C)(=O)=O)cc2)n1-c1ccc(F)cc1	12.2	48.7	–	–	–	–
65	–	–	Cc1c(CC(=O)O)cc(-c2ccc(S(N)(=O)=O)cc2)n1-c1cccc(F)c1	9.5	–	–	–	–	–
48	–	–	Cc1c(CC(=O)NC(C)C)cc(-c2ccc(S(N)(=O)=O)cc2)n1-c1ccc(F)cc1	36.5	43.7	16.1	–	–	–
49	–	–	Cc1c(CC(=O)NC(C)C)cc(-c2ccc(S(N)(=O)=O)cc2)n1-c1cccc(F)c1	29.3	31.6	11.5	–	–	–
74	7	–	Cc1c(CC(=O)NC(C)C)cc(-c2ccc(S(C)(=O)=O)cc2)n1-c1cccc(F)c1	3.6	25.3	–	–	–	–
65	–	–	CCCNC(=O)Cc1cc(-c2ccc(S(C)(=O)=O)cc2)n(-c2ccc(F)cc2)c1C	29.9	–	10.2	–	–	–
43	–	–	CCCNC(=O)Cc1cc(-c2ccc(S(C)(=O)=O)cc2)n(-c2cccc(F)c2)c1C	12.2	9.9	–	–	–	–
82	1.07	inactive	CCOC(=O)Cc1cc(-c2ccc(S(N)(=O)=O)cc2)n(-c2ccc(F)cc2)c1C	10.4	–	–	24.8	62.3	Dose-dependent effect
89	0.92	inactive	CCOC(=O)Cc1cc(-c2ccc(S(N)(=O)=O)cc2)n(-c2cccc(F)c2)c1C	26	33.5	–	–	–	–
–	–	–	Cc1ccc(-c2cc(C(F)(F)F)nn2-c2ccc(S(N)(=O)=O)cc2)cc1 [CELECOXIB]	57.4	–	–	–	–	–
65	–	–	Cc1c(CC(=O)O)cc(-c2ccc(S(N)(=O)=O)cc2)n1-c1ccc(F)cc1	16.9	–	–	33.1	49.1	–
96	5.78	inactive	CCCNC(=O)Cc1cc(-c2ccc(S(N)(=O)=O)cc2)n(-c2cccc(F)c2)c1C	–	12.2	–	–	–	–
